Measurements as given in ChEMBL document CHEMBL3085739, “Design, synthesis, and biological evaluation of 2-oxo-3,4-dihydropyrimido[4,5-d]pyrimidinyl derivatives as new irreversible epidermal growth factor receptor inhibitors with improved pharmacokinetic properties” (J Med Chem, 2013).
Converted amounts (≈) assume the structure as drawn.

Experiments:
[1] = target: Epidermal growth factor receptor (Homo sapiens, UniProt P00533, L858R/T790M); test: Inhibition of EGFR L858R/T790M double mutant (unknown origin) after 1.5 hrs by FRET-based Z'-Lyte assay; assay type: protein assay
Sequence of Epidermal growth factor receptor (P00533 25-1210 T790M/L858R limits assumed): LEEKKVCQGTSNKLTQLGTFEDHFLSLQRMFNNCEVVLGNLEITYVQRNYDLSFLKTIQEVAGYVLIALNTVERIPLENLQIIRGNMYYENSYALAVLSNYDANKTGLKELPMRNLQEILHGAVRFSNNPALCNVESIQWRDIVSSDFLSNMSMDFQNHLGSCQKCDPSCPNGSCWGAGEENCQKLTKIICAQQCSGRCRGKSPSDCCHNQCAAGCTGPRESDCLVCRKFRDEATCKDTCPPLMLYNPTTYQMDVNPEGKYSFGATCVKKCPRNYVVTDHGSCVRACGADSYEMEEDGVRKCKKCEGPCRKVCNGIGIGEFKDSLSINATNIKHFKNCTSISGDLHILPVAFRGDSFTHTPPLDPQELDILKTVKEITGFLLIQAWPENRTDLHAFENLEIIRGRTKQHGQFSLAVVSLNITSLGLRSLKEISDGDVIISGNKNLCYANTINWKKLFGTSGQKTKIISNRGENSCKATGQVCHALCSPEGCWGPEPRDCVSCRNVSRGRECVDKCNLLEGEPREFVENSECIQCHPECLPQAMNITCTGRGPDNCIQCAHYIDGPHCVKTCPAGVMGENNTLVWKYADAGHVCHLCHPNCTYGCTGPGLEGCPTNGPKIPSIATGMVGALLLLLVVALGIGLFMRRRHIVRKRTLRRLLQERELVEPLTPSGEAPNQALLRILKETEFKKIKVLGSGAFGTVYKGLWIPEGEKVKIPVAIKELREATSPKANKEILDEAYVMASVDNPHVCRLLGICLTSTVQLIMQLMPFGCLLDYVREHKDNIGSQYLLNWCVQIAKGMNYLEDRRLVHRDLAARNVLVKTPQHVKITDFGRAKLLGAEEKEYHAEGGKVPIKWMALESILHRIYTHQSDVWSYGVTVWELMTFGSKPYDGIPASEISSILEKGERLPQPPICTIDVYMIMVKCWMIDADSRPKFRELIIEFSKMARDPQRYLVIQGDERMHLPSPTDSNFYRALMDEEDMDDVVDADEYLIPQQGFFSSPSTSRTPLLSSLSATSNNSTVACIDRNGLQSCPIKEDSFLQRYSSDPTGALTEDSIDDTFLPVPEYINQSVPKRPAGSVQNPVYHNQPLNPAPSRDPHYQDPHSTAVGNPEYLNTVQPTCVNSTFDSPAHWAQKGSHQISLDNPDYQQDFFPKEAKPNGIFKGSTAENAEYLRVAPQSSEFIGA

[2] = Cmax in Sprague-Dawley rat at 25 mg/kg, po by LC/MS analysis; assay type: ADME, organism-based; set-up: dose 25 mg/kg, route oral; details: in vivo
Method in brief: (§1)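 Male Sprague-Dawley rats (180−220 g), n = 4 per route, single iv dose 5 mg/kg or oral gavage 25 mg/kg. Vehicle was 2% DMSO, 4% EtOH, 4% castor oil, 90% H2O. Orbital sinus blood was taken from 2 min to 72 h into heparinized tubes. Plasma levels were measured by LC/MS with propranolol internal standard and analysed by pharmacokinetic modelling.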

[3] = Oral bioavailability in Sprague-Dawley rat at 25 mg/kg by LC/MS analysis; assay type: ADME, organism-based; details: in vivo; method in brief: as §1
[4] = AUC (0 to infinity) in Sprague-Dawley rat at 5 mg/kg, iv by LC/MS analysis; assay type: ADME, organism-based; set-up: time infinity, dose 5 mg/kg, route intravenous; details: plasma; method in brief: as §1
[5] = Thermodynamic aqueous solubility of the compound in PBS buffer at pH 6.8 after 24 hrs by HPLC analysis; assay type: physicochemical; details: for solubility thermodynamic at 24 h: PBS buffer, pH 6.8, read-out: Therm_solubility
Method in brief: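 Compound was shaken in aqueous buffer at pH 6.8 for 24 h at ambient temperature; dissolved concentration was measured by HPLC.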

[6] = test system: NCI-H1975; test: Antiproliferative activity against human NCI-H1975 cells expressing EGFR L858R/T790M double mutant after 72 hrs by MTS assay; assay type: functional, cell-based; details: NCI-H1975, 72 h
[7] = AUC (0 to infinity) in Sprague-Dawley rat at 25 mg/kg, po by LC/MS analysis; assay type: ADME, organism-based; set-up: dose 25 mg/kg, route oral, time infinity; details: plasma; method in brief: as §1
[8] = Clearance in Sprague-Dawley rat at 5 mg/kg, iv by LC/MS analysis; assay type: ADME, organism-based; set-up: dose 5 mg/kg, route intravenous; details: in vivo; method in brief: as §1
[9] = Clearance in Sprague-Dawley rat at 25 mg/kg, po by LC/MS analysis; assay type: ADME, organism-based; set-up: dose 25 mg/kg, route oral; details: in vivo; method in brief: as §1
[10] = Cmax in Sprague-Dawley rat at 5 mg/kg, iv by LC/MS analysis; assay type: ADME, organism-based; set-up: dose 5 mg/kg, route intravenous; details: in vivo; method in brief: as §1

| IC50 [1] [nM] | Cmax [2] [ng/mL] | bioavailability [3] [%] | AUC(0-inf) [4] [ng·h/mL] | solubility thermodynamic at 24 h [5] [µg/mL] | IC50 [6] [nM] | AUC(0-inf) [7] [ng·h/mL] | clearance [8] [mL/min/kg] | CL/F [9] [mL/min/kg] | Cmax [10] [ng/mL] | Therm solubility ([5]; buffer, pH 6.8, 24 h) [µg/mL] | SMILES |
| --- | --- | --- | --- | --- | --- | --- | --- | --- | --- | --- | --- |
| 8.8 | 102 | 24 | 359 | 107 (≈ 184 µM) | 279 | 418 | 240 | 1040 | 784 |  | C=CC(=O)N1CC[C@H](N2C(=O)N(Cc3ccccc3)Cc3cnc(Nc4ccc(N5CCN(C)CC5)cc4OC)nc32)C1 |
| > 1000 |  |  |  | 96.7 (≈ 174 µM) | > 10000 |  |  |  |  |  | C=CC(=O)NCCN1C(=O)N(Cc2ccccc2)Cc2cnc(Nc3ccc(N4CCN(C)CC4)cc3OC)nc21 |
| 864 |  |  |  | 2490 (≈ 4660 µM) | 3060 |  |  |  |  |  | C=CC(=O)N1CC[C@H](N2C(=O)N(C(C)C)Cc3cnc(Nc4ccc(N5CCN(C)CC5)cc4OC)nc32)C1 |
| 7.2 | 420 | 20 | 949 | 256 (≈ 450 µM) | 65 | 948 | 91.7 | 467 | 3410 |  | C=CC(=O)N1CC[C@H](N2C(=O)N(c3ccccc3)Cc3cnc(Nc4ccc(N5CCN(C)CC5)c(OC)c4)nc32)C1 |
| 525 |  |  |  | 1250 (≈ 2470 µM) | 1480 |  |  |  |  |  | C=CC(=O)N1CC[C@H](N2C(=O)N(C)Cc3cnc(Nc4ccc(N5CCN(C)CC5)cc4OC)nc32)C1 |
| 235 | 1670 | 44 | 2030 | 3.5 (≈ 7.95 µM) | 1680 | 4520 | 41.7 | 95 | 6540 |  | C=CC(=O)N1CC[C@H](N2C(=O)N(c3ccccc3)Cc3cnc(Nc4ccccc4)nc32)C1 |
| 708 |  |  |  | 18.8 (≈ 30.8 µM) | 2680 |  |  |  |  |  | C=CC(=O)NC1CCC(N2C(=O)N(Cc3ccccc3)Cc3cnc(Nc4ccc(N5CCN(C)CC5)cc4OC)nc32)CC1 (centres undefined) |
| 15.2 | 613 | 44 | 962 | 1540 (≈ 2700 µM) | 111 | 2120 | 86.7 | 200 | 1790 |  | C=CC(=O)N1CC[C@H](N2C(=O)N(c3ccccc3)Cc3cnc(Nc4ccc(N5CCN(C)CC5)cc4OC)nc32)C1 |
| 35.6 |  |  |  | 214 (≈ 374 µM) | 89 |  |  |  |  |  | C=CC(=O)N1CC[C@H](N2C(=O)N(c3ccccc3)Cc3cnc(Nc4ccc(N5CCN(C)CC5)c(Cl)c4)nc32)C1 |
| 16.2 | 359 |  |  | 310 (≈ 577 µM) | 311 | 1300 |  | 335 |  |  | C=CC(=O)N1CC[C@H](N2C(=O)N(c3ccccc3)Cc3cnc(Nc4ccc(C5CCN(C)CC5)cc4)nc32)C1 |
| 204 |  |  |  | 129 (≈ 216 µM) | 1560 |  |  |  |  |  | C=CC(=O)N1CCC[C@H](N2C(=O)N(Cc3ccccc3)Cc3cnc(Nc4ccc(N5CCN(C)CC5)cc4OC)nc32)C1 |
| 40.3 |  |  |  | 142 (≈ 237 µM) | 437 |  |  |  |  |  | C=CC(=O)N1CCC[C@@H](N2C(=O)N(Cc3ccccc3)Cc3cnc(Nc4ccc(N5CCN(C)CC5)cc4OC)nc32)C1 |
| 41.3 | 232 | 40 | 561 | 4350 (≈ 7680 µM) | 448 | 1130 | 153 | 382 | 1410 |  | C=CC(=O)N1CC[C@H](N2C(=O)N(c3ccccc3)Cc3cnc(Nc4ccc(CCN5CCN(C)CC5)cc4)nc32)C1 |
| 58.7 |  |  |  | 250 (≈ 446 µM) | 679 |  |  |  |  |  | C=CC(=O)N1CC[C@H](N2C(=O)N(C3CCCC3)Cc3cnc(Nc4ccc(N5CCN(C)CC5)cc4OC)nc32)C1 |
| 97.9 | 291 | 20 | 746 | 714 (≈ 1330 µM) | 523 | 760 | 113 | 565 | 1820 |  | C=CC(=O)N1CC[C@H](N2C(=O)N(c3ccccc3)Cc3cnc(Nc4cccc(N5CCN(C)CC5)c4)nc32)C1 |
| 42.9 |  |  |  | 763 (≈ 1330 µM) | 654 |  |  |  |  |  | C=CC(=O)N1CC[C@H](N2C(=O)N(C3CCCCC3)Cc3cnc(Nc4ccc(N5CCN(C)CC5)cc4OC)nc32)C1 |
|  | 964 | 33 | 2120 | 691 (≈ 1240 µM) |  | 3480 | 40 | 122 | 3260 |  | C=CC(=O)N1CC[C@H](N2C(=O)N(c3ccccc3)Cc3cnc(Nc4ccc(N5CCN(C)CC5)c(F)c4)nc32)C1 |
| 107 |  |  |  | 199 (≈ 341 µM) | 1550 |  |  |  |  |  | C=CC(=O)N1CC[C@@H](N2C(=O)N(Cc3ccccc3)Cc3cnc(Nc4ccc(N5CCN(C)CC5)cc4OC)nc32)C1 |
| 29.1 | 783 | 54 | 857 | 976 (≈ 1810 µM) | 249 | 2310 | 96.7 | 203 | 1520 |  | C=CC(=O)N1CC[C@H](N2C(=O)N(c3ccccc3)Cc3cnc(Nc4ccc(N5CCN(C)CC5)cc4)nc32)C1 |
|  |  |  | 1570 |  |  |  | 53.3 |  | 4370 | 4 | C=CC(=O)Nc1cccc(N2C(=O)N(Cc3ccccc3)Cc3cnc(Nc4ccc(N5CCN(C)CC5)cc4OC)nc32)c1.CS(=O)(=O)O |
| 55.5 |  |  |  | 60.9 (≈ 100 µM) | 196 |  |  |  |  |  | C=CC(=O)N1CC[C@H](N2C(=O)N(c3ccccc3)Cc3cnc(Nc4ccc(N5CCN(C)CC5)c(C(F)(F)F)c4)nc32)C1 |

| SMILES | IC50 [1] [nM] | Cmax [2] [ng/mL] | bioavailability [3] [%] | AUC(0-inf) [4] [ng·h/mL] | solubility thermodynamic at 24 h [5] [µg/mL] | IC50 [6] [nM] | AUC(0-inf) [7] [ng·h/mL] | clearance [8] [mL/min/kg] | CL/F [9] [mL/min/kg] | Cmax [10] [ng/mL] | Therm solubility ([5]; buffer, pH 6.8, 24 h) [µg/mL] |
| --- | --- | --- | --- | --- | --- | --- | --- | --- | --- | --- | --- |
| C=CC(=O)N1CCC(N2C(=O)N(Cc3ccccc3)Cc3cnc(Nc4ccc(N5CCN(C)CC5)cc4OC)nc32)CC1 | 144 |  |  |  | 9.3 (≈ 15.6 µM) | 546 |  |  |  |  |  |
